# Measurements published in ChEMBL document CHEMBL1153631, “On the role of topoisomerase I in mediating the cytotoxicity of 9-aminoacridine-based anticancer agents” (Bioorg Med Chem Lett, 2009).
# Activity calls are given as the source filed them. The calls are words filed in the database; no cut-off is given here.
# Columns and labels:
# DU-145 = experiment: Cytotoxic activity against human DU145 cells after 48 hrs by fluorescent resazurin dye assay; format: functional, cell-based; conditions: DU-145, 48 h
# HCT-116 = experiment: Cytotoxic activity against human HCT116 cells after 48 hrs by fluorescent resazurin dye assay; format: functional, cell-based; conditions: HCT-116, 48 h
# [1] = Cytotoxic activity against mouse Hepa-1c1c7 cells after 48 hrs by fluorescent resazurin dye assay; format: functional, cell-based; conditions: Hepa-1c1c7, 48 h
# NCI-H460 = experiment: Cytotoxic activity against human H460 cells after 48 hrs by fluorescent resazurin dye assay; format: functional, cell-based; conditions: NCI-H460, 48 h
# MCF7 = experiment: Cytotoxic activity against human MCF7 cells after 48 hrs by fluorescent resazurin dye assay; format: functional, cell-based; conditions: MCF7, 48 h
# [2] = Cytotoxic activity against human SU-8686 cells after 48 hrs by fluorescent resazurin dye assay; format: functional, cell-based; conditions: SU.86.86, 48 h
# SK-MEL = experiment: Cytotoxic activity against human SK-MEL cells after 48 hrs by fluorescent resazurin dye assay; format: functional, cell-based
# REH = experiment: Cytotoxic activity against human REH cells after 48 hrs by fluorescent resazurin dye assay; format: functional, cell-based
# [3] = molecular target: T1, DNA topoisomerase 1 (Homo sapiens) (UniProt P11387); experiment: Inhibition of human topoisomerase 1-mediated relaxation of supercoiled plasmid O6#7 DNA at 100 uM after 30 mins by gel electrophoresis
# T1 sequence (whole entry): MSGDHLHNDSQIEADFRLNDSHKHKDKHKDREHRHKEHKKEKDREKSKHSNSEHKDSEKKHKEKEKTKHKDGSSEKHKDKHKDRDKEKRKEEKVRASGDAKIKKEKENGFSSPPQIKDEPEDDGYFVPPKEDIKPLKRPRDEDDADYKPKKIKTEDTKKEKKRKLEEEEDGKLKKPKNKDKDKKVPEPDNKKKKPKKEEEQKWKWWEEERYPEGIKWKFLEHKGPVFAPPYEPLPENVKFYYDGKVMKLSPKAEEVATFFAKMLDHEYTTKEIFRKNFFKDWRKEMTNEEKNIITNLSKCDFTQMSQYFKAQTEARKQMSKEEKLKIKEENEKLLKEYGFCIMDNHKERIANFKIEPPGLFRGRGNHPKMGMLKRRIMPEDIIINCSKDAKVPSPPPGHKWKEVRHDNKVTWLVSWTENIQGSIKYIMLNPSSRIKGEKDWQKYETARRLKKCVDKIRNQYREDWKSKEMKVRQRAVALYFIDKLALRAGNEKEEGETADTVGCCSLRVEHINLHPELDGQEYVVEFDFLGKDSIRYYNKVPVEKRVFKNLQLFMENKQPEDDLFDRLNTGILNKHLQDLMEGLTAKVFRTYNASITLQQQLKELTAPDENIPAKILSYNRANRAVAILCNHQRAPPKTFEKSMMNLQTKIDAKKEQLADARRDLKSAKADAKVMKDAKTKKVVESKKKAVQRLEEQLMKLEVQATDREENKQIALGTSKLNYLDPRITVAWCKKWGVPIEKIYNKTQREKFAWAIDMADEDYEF
# In short: (§1)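 Supercoiled plasmid incubated with 2 units topoisomerase I and test agent at 8 μM or at a final 50 or 100 μM. A no-enzyme lane was included. Supercoiled and relaxed DNA bands were resolved on a gel. Four experiments.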
# [4] = molecular target: T1, DNA topoisomerase 1 (Homo sapiens); experiment: Induction of covalent topoisomerase 1-DNA adduct stabilization in human MIA PaCa cells at 20 uM after 1 hr by ICE assay; format: cell-based; conditions: 100 uM, in the assay text read “100 uM” for “20 uM”
# In short: (§2)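 MiaPACA cells exposed to 20 or 100 μM agent for 1 h at 37 °C (vehicle 0.1% DMSO), then lysed with sarkosyl for the ICE bioassay. CsCl-purified DNA-positive gradient fractions were immunoblotted for topoisomerase I. Four independent experiments.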
# [5] = Cytotoxic activity against human OCL3 cells after 48 hrs by fluorescent resazurin dye assay; format: functional, cell-based; conditions: OCL3, 48 h
# [6] = molecular target: T1, DNA topoisomerase 1 (Homo sapiens); experiment: Induction of covalent human topoisomerase 1-plasmid O6#7 DNA adduct stabilization assessed as appearance of nicked plasmid at 100 uM by agarose gel electrophoresis
# In short: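 Supercoiled plasmid aliquots incubated 30 min at 37 °C with nuclear extract containing 50 units topoisomerase I and test agent at 1.6 μM or 100 μM; the DNA products were then examined.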
# [7] = molecular target: T1, DNA topoisomerase 1 (Homo sapiens); experiment: Induction of covalent topoisomerase 1-DNA adduct stabilization in human MIA PaCa cells at 100 uM after 1 hr by ICE assay; format: cell-based; in short: as §2
# HeLa = experiment: Cytotoxicity against human HeLa cells at 10 to 40 uM by coomassie blue assay in presence of topoisomerase 1-directed siRNA
# [8] = molecular target: T1, DNA topoisomerase 1 (Homo sapiens); experiment: Inhibition of human topoisomerase 1-mediated relaxation of supercoiled plasmid O6#7 DNA at 8 uM after 30 mins by gel electrophoresis; in short: as §1
smiles,measurement,setting,value
CN1CCN(C(=O)c2cccc3c(NCCc4c[nH]c5ccccc45)c4ccccc4nc23)CC1,EC50,DU-145,37.2 µM
same,EC50,HCT-116,29 µM
same,EC50,[1],55.9 µM
same,EC50,NCI-H460,16 µM
same,EC50,MCF7,37.2 µM
same,EC50,[2],6.8 µM
same,EC50,SK-MEL,16.7 µM
same,EC50,REH,19.7 µM
same,Activity,[3],inactive
same,Activity,[4],Active
same,EC50,[5],39.8 µM
CCN(CC)C(=O)c1ccc2c(NCCc3c[nH]c4ccccc34)c3ccccc3nc2c1,EC50,DU-145,11.9 µM
same,EC50,HCT-116,11.2 µM
same,EC50,[1],11.2 µM
same,EC50,NCI-H460,18.8 µM
same,EC50,MCF7,13.5 µM
same,EC50,[2],16.2 µM
same,EC50,SK-MEL,16 µM
same,EC50,REH,15.5 µM
same,Activity,[3],inactive
same,Activity,[4],Active
same,EC50,[5],18.3 µM
CN1CCN(C(=O)c2ccc3c(NC4CCN(Cc5ccccc5)CC4)c4ccccc4nc3c2)CC1,EC50,DU-145,32.4 µM
same,EC50,HCT-116,29.2 µM
same,EC50,[1],26.9 µM
same,EC50,NCI-H460,38.5 µM
same,EC50,MCF7,25.7 µM
same,EC50,[2],21.2 µM
same,EC50,SK-MEL,14.6 µM
same,EC50,REH,21 µM
same,Activity,[3],inactive
same,Activity,[6],Active
same,EC50,[5],20.3 µM
same,Activity,[7],Active
same,Activity,HeLa,Active
CN1CCN(C(=O)c2ccc3c(NCCc4c[nH]c5ccccc45)c4ccccc4nc3c2)CC1,EC50,DU-145,16.6 µM
same,EC50,HCT-116,27.6 µM
same,EC50,[1],24.8 µM
same,EC50,NCI-H460,31.8 µM
same,EC50,MCF7,19.2 µM
same,EC50,[2],16.3 µM
same,EC50,SK-MEL,5.3 µM
same,EC50,REH,4.1 µM
same,Activity,[3],inactive
same,EC50,[5],15.3 µM
COc1ccc2c(c1)-c1nn(CCCN(C)C)c3ccc([N+](=O)[O-])c(c13)N2,Activity,[8],Active
CC[C@@]1(O)C(=O)OCc2c1cc1n(c2=O)Cc2cc3ccccc3nc2-1,Activity,HeLa,inactive
